Here are results for two molecules from PMC6044853 (ACS Omega, 2017).

A short description of data set [1]: Solubility in aqueous medium. It counts as physicochemical. The settings on record: precipitation in aqueous medium at >80 μM.
Data set [2] relates to green fluorescent protein-tagged FtsZ in B. subtilis 168. Kind of data set: Z-ring visualization of B. subtilis 168. Type of data set: cell-based, Bacillus subtilis. The method, boiled down: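 B. subtilis 168 expressing functional GFP-tagged FtsZ is treated with compound or DMSO. Z-ring formation is imaged by fluorescence microscopy alongside matching phase-contrast images.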

Data set [3] relates to USA300 #2690. As to the kind of experiment: MIC, clinical isolate strain 9. The conditions noted are these: Staphylococcus aureus, USA300, read-out: MIC strain 9. It counts as cell-based. The gist of the method:
(§1)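 Broth microdilution per CLSI guidelines. MIC is the lowest concentration preventing visible bacterial growth. MIC is reported in μg/mL, with S. aureus values also converted to μM.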

Data set [4] concerns USA300 #417. Kind of data set: MIC, clinical isolate strain 6. It counts as cell-based. The conditions noted are these: Staphylococcus aureus, USA300, read-out: MIC strain 6. The method, boiled down: as §1
Data set [5] has as its system S. aureus ATCC 43300. Kind of data set: MIC, clinical isolate strain 5. It counts as cell-based. The settings on record: Staphylococcus aureus, ATCC43300, read-out: MIC strain 5. The gist of the method:
as §1

Data set [6] deals with T1, S. aureus FtsZ (Staphylococcus aureus, UniProt P0A031).
T1 sequence (P0A031 1-390): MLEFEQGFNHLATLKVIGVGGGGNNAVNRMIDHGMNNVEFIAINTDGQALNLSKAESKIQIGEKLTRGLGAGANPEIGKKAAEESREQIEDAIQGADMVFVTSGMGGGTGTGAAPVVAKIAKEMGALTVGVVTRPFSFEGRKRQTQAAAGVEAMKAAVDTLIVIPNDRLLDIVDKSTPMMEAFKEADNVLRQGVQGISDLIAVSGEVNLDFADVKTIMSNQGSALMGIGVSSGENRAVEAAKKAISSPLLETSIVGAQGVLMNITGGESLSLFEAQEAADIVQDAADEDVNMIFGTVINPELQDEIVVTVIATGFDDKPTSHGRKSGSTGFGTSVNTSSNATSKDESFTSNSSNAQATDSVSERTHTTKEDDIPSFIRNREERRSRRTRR
As to the kind of experiment: STD NMR study. Type of data set: binding. The gist of the method:
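Saturation transfer difference NMR with purified S. aureus FtsZ at 600 MHz and 298 K. For group epitope mapping, each proton's STD signal is integrated relative to the strongest STD signal, set to 100%.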

Data set [7] deals with T1, S. aureus FtsZ. As to the kind of experiment: Light scattering assay of FtsZ polymerization. Type of data set: biochemical. The settings on record: 30 μM compound, vs 1% DMSO vehicle.
Data set [8] has as its system B. subtilis 168. As to the kind of experiment: MIC, B. subtilis 168. The settings on record: Bacillus subtilis, 168, read-out: MIC B. subtilis 168. It counts as cell-based.
For data set [9], the target named is T1, S. aureus FtsZ. As to the kind of experiment: GTPase hydrolysis activity assay. Type of data set: biochemical. The settings on record: read-out: inhibition of GTPase hydrolysis activity.
The test system of data set [10] is B. subtilis 168. As to the kind of experiment: Bacterial morphology of B. subtilis 168. It counts as cell-based, Bacillus subtilis. The conditions noted are these: sublethal concentration; DMSO-treated cells < 5 μm.
For data set [11], the system named is G. mellonella larvae. Kind of data set: Toxicity in G. mellonella larvae. Type of data set: in vivo, Galleria mellonella. The settings on record: 50 and 100 mg/kg in 50% PEG in saline, injected, 48 h. The method, boiled down:
(§2)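 G. mellonella model: groups of 10 last-instar larvae weighing 200–300 mg, held at 37 °C. Test compound is dissolved in 50% PEG in saline (0 [vehicle], 50, 100 mg/kg) and injected into the last left proleg with a Hamilton syringe. Mortality is scored every 12 h for 48 h. Survival is analysed by log rank and χ² test (1 degree of freedom), with three independent experiments.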

Data set [12] concerns USA300 #1799. Kind of data set: MIC, clinical isolate strain 8. Type of data set: cell-based. The settings on record: Staphylococcus aureus, USA300, read-out: MIC strain 8. The method, boiled down:
as §1

Data set [13] concerns S. aureus ATCC 29247. Kind of data set: MIC, clinical isolate strain 1. It counts as cell-based. The conditions noted are these: Staphylococcus aureus, ATCC29247, read-out: MIC strain 1. The method, boiled down: as §1
The test system of data set [14] is USA300 #757. As to the kind of experiment: MIC, clinical isolate strain 7. Type of data set: cell-based. The settings on record: Staphylococcus aureus, USA300, read-out: MIC strain 7. The gist of the method: as §1
The test system of data set [15] is S. aureus strain ATCC 29213. As to the kind of experiment: MIC, broth microdilution. The conditions noted are these: S. aureus 29213; Table 1. Type of data set: cell-based, Staphylococcus aureus. The gist of the method: as §1
Background: In broth dilution the organism is exposed to a series of concentrations in liquid medium.

Data set [16] has as its system G. mellonella larvae infected with MRSA ATCC 43300. As to the kind of experiment: Antimicrobial efficacy in G. mellonella model of infection. The conditions noted are these: 2.5 × 10^6 CFU/larva MRSA ATCC 43300. It counts as in vivo, Galleria mellonella. The method, boiled down:
as §2

The subject of data set [17] is E. coli strain ATCC 25922. As to the kind of experiment: MIC, broth microdilution. The settings on record: Escherichia coli, ATCC25922, read-out: MIC E. coli. It counts as cell-based. The method, boiled down:
as §1

Values after ≈ are worked out from the molar mass of the structure shown. Some results are limits rather than exact numbers.

With `CCC(CC)c1cc(CCN2CCCN(Cc3ccc(C(F)(F)F)cc3)CC2)nc(-c2ccncc2)n1` [14av_amine16, 1-(2-(6-(Pentan-3-yl)-2-(pyridin-4-yl)pyrimidin-4-yl)ethyl)-4-(4-(trifluoromethyl)benzyl)-1,4-diazepane], the compound solubility result in [1] was “poor compound solubility”. The Z-ring localization entry in data set [2] is given as “obvious mislocalization of the Z-ring”. Moreover, the MIC – broadly, the lowest concentration found to suppress growth – in data set [3] turned out to be 6 µg/mL (≈ 11.7 µM); in data set [4] it was 6 µg/mL (≈ 11.7 µM); in data set [5] it was 6 µg/mL (≈ 11.7 µM); in [8] it was 12 µM (≈ 6.14 µg/mL); in [12] it was 6 µg/mL (≈ 11.7 µM); in [13] it was 4 µg/mL (≈ 7.82 µM). Moreover, the MIC in data set [14] was 6 µg/mL (≈ 11.7 µM); in data set [17], above 64 µg/mL. For the same molecule, the “binding to FtsZ protein by STD NMR” value in data set [6] is “binds to FtsZ protein”. Moreover, the “inhibition of FtsZ polymerization” value in [7] was “complete inhibition”. Moreover, the inhibition – broadly, the share of the control response that was lost under treatment – at 50 µM in data set [9] was around 20%. Besides, in [9], the inhibition at 75 µM is around 25%. Moreover, the average cell length in data set [10] is given as above 20 μm. In addition, the “toxicity to G. mellonella larvae (survival)” value in [11] was “did not kill the G. mellonella larvae”. For the same molecule, in data set [15], the “MIC S. aureus” value is 4 µg/mL (≈ 7.82 µM). Further, the “MIC S. aureus, number in parentheses calculated in μM” value in data set [15] is 8 µM (≈ 4.09 µg/mL). For the same molecule, the “survival time of infected larvae” value in data set [16] (50 mg/kg) is 36 h. For the same molecule, the “survival rate of infected larvae” value in [16] (100 mg/kg, 48 h) is 20%.

Turning to `COc1cccc(OC)c1C(=O)N[C@@H]1C(=O)N2[C@@H]1SC(C)(C)[C@@H]2C(=O)O` [methicillin, reference compound], the MIC is above 64 µg/mL in data set [4], above 64 µg/mL in data set [5], 64 µg/mL (≈ 168 µM) in data set [12] and 64 µg/mL (≈ 168 µM) in data set [14].
